Legend:
[1] = test system: nNOS in 293T/nNOS cells; experiment: Activation of nNOS in 293T/nNOS cells by A23187; type: cell-based, rat; details: A23187 5 μM, after the 8 h-incubation, deduced from Fig. 1C
Summary of the method: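 HEK 293T cells stably transfected with rat nNOS cDNA (lipofection, Geneticin 0.8 mg/ml selection, single-cell cloning, highest-expressing clone), maintained in DMEM with 0.4 mg/ml Geneticin. At ~80% confluence, cells were exposed to 5 μM A23187 or left untreated, alongside WT 293T cells ± A23187. Nitrite in the culture medium was measured by Griess reagent at different times.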

[2] = test system: 293T/nNOS cells; type: cell-based; details: for Cell health after treatment: 293T/nNOS cells during the period of A23187 stimulation; for Cytotoxicity: by visual inspection under a microscope; for Inhibition of cell growth: experimental conditions of the inhibition assay
[3] = test system: nNOS over eNOS; details: cited from earlier work
[4] = test system: nNOS over eNOS in rat tissue; details: cited from earlier work

| SMILES | Cell health after treatment [2] | Cytotoxicity ([2]; 293T/nNOS cells) | Inhibition of cell growth ([2]; 293T/nNOS cells) | also measured |
| --- | --- | --- | --- | --- |
| CNc1ccc2oc(C[C@H]3O[C@@]4(CC[C@H]3C)O[C@H]([C@H](C)C(=O)c3ccc[nH]3)[C@H](C)C[C@H]4C)nc2c1C(=O)O [A23187] | – | – | – | Nitrite concentration [1]: ~ 18 μM; Cell death with A23187 stimulation ([2]; 293T/nNOS cells, after 10 h with A23187): no obvious cell death |
| N=C(Nc1ccc(CCNCc2cccc(Cl)c2)cc1)c1cccs1 [AR-R17477] | remained healthy | no obvious cytotoxicity | Neither compound 3 nor AR-R17477 inhibited cell growth | – |
| CCSC(N)=NCCC[C@H](N)C(=O)O [Et-TC, S-ethyl-L-thiocitrulline] | – | – | – | Selectivity in vitro for nNOS inhibition over eNOS (in words) [3]: more selective |
| CSC(N)=NCCC[C@H](N)C(=O)O [Me-TC, S-methyl-L-thiocitrulline] | – | – | – | Inhibition of nNOS over eNOS in rat tissue (in words) [4]: better than Et-TC |
| N=C(NCCC[C@H](N)C(=O)O)N[N+](=O)[O-] [NNA, N^ω-Nitro-L-arginine] | remained healthy | – | – | Cell death ([2]; 293T/nNOS cells under the experimental conditions of the inhibition assay): No cell death was observed |
| Cc1cc(N)nc(CC2CNCC2NCCNCCc2cccc(F)c2)c1 (centres unmarked) [compound 3, N-[4-(6-amino-4-methylpyridin-2-ylmethyl)pyrrolidin-3-yl]-N′-(3-fluorophenylethyl) ethane-1,2-diamine] | – | no obvious cytotoxicity | Neither compound 3 nor AR-R17477 inhibited cell growth | – |
